According to ChEMBL document CHEMBL1126138, “Preparation and opioid activity of analogues of the analgesic dipeptide 2,6-dimethyl-L-tyrosyl-N-(3-phenylpropyl)-D-alaninamide” (J Med Chem, 1992):

Tests used:
Mus musculus [1] = organism: Mus musculus; assay: Analgesic activity evaluated in mice by writhing test (confidence limit); assay type: functional
[2] = target: Kappa-type opioid receptor (Rattus norvegicus) (UniProt P34975); assay: Ratio of IC50 of opioid receptor kappa to IC50 opioid receptor mu
Kappa-type opioid receptor (Rattus norvegicus), sequence (P34975 whole entry): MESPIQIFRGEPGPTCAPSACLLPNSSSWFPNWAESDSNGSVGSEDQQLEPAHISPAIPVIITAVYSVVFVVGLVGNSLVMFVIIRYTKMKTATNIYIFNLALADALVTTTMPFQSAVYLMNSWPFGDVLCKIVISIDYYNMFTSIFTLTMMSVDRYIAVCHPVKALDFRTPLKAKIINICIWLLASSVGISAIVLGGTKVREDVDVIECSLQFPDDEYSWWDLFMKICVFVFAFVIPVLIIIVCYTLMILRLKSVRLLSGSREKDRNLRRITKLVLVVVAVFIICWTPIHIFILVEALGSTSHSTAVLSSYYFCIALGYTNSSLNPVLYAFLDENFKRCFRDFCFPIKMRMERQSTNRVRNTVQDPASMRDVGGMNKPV

[3] = target: Delta-type opioid receptor (Rattus norvegicus, UniProt P33533); assay: Binding ability towards opioid receptor delta expressed in homogenates of rat brain.; assay type: tissue-based
Delta-type opioid receptor, sequence (P33533 whole entry): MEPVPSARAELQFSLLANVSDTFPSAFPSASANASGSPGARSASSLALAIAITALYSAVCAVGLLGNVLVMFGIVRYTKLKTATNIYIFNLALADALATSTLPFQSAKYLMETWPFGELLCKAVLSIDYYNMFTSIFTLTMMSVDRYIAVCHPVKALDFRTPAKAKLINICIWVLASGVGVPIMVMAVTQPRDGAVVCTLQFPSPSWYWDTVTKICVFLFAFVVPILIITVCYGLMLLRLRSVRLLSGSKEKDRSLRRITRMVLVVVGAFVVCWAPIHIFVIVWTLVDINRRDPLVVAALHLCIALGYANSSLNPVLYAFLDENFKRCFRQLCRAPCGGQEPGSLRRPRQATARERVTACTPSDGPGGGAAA

Mu-type opioid receptor = Mu-type opioid receptor (Rattus norvegicus, UniProt P33535); assay: Binding ability towards opioid receptor mu expressed in homogenates of rat brain.; assay type: tissue-based
Mu-type opioid receptor, sequence (P33535 whole entry): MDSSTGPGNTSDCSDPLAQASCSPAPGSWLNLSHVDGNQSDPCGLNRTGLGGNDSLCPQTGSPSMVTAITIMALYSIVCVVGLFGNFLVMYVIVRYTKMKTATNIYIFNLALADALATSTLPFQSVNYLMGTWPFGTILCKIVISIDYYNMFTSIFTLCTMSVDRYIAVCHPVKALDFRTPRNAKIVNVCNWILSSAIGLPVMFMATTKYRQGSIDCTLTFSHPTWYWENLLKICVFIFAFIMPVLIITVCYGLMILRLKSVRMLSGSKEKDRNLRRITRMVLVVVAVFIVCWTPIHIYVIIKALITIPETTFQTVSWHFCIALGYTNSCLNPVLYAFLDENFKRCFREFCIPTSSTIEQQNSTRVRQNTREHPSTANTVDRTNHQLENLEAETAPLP

[4] = target: Delta-type opioid receptor (Rattus norvegicus) (UniProt P33533); assay: Ratio of IC50 of opioid receptor delta to IC50 opioid receptor mu
Delta-type opioid receptor (Rattus norvegicus), sequence (P33533 whole entry): as the sequence (P33533 whole entry) above

Mus musculus [5] = assay: Number of mice of those tested in which 10 mg/kg compound inhibited writhing; assay type: functional
In short: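 Mouse writhing test with a single 10 mg/kg dose of compound. The value is the count of mice whose writhing was inhibited, out of the number tested.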

[6] = target: Delta-type opioid receptor (Rattus norvegicus) (UniProt P33533); assay: Binding ability towards opioid receptor delta expressed in homogenates of rat brain at 100 nM concentration; assay type: tissue-based
In short: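 Rat brain homogenate, δ opioid binding site. Test compound at 100 nM. The value is the maximum percent displacement at that concentration.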

Row | SMILES | ED50 (Mus musculus [1]) [mg/kg] | Ratio [2] | IC50 [3] [nM] | IC50 (Mu-type opioid receptor) [nM] | Ratio [4] | No. of mice (Mus musculus [5]) | Displacement [6] [%]
1 | Cc1cc(O)cc(C)c1C[C@H](N)C(=O)N[C@H](C)C(=O)NCCCc1ccccc1 | 0.52 | 2920 | 3.98 | 0.13 | 30.6 |  | 
2 | Cc1cc(O)cc(C)c1C[C@H](N)C(=O)N1CCCCC1CNCCCc1ccccc1 (some centres not stated) |  | 222 | 12.1 | 0.045 | 269 | 3 | 
3 | Cc1cc(O)cc(C)c1C[C@H](N)C(=O)N1CCCCC1COCCCc1ccccc1 (some centres not stated) | 2.1 | 173 | 110 | 1.62 | 67.9 |  | 
4 | Cc1cc(O)cc(C)c1C[C@H](N)C(=O)NC(C)/C(F)=C/CCCc1ccccc1 (some centres not stated) | 2.1 | 1160 |  | 6.9 |  |  | 47.3
5 | Cc1cc(O)cc(C)c1C[C@H](N)C(=O)N[C@H](CO)COCCCc1ccccc1 | 2.1 | 3530 | 233 | 1.67 | 139 |  | 
6 | Cc1cc(O)cc(C)c1C[C@H](N)C(=O)N[C@@H](COCCCc1ccccc1)COC(C)(C)C | 1.7 | 282 | 340 | 33 | 10.3 |  | 
7 | Cc1cc(O)cc(C)c1C[C@H](N)C(=O)NC(C)/C=C/CCCc1ccccc1 (some centres not stated) | 2.1 | 1100 |  | 5.4 |  |  | 39.3
8 | Cc1cc(O)cc(C)c1C[C@H](N)C(=O)N[C@H](C)COCCCc1ccccc1 |  | 2600 | 21 |  | 42 | 3 | 
9 | Cc1cc(O)cc(C)c1C[C@H](N)C(=O)N[C@H](C)CNCCCc1ccccc1 |  | 2540 | 46 | 0.13 | 354 | 4 | 
